Active and inactive are the calls of the source. The calls are words filed in the database; no cut-off is given here.
Tests used:
[1] = target: T1, Sodium-dependent noradrenaline transporter (Homo sapiens, UniProt P23975); test: Enhancing of [3H]mazindol binding to recombinant human NET expressed in HEK293 cell membranes preincubated for 10 mins followed by radioligand addition measured after 90 mins by micro beta scintillation counting analysis
[2] = target: T2, Sodium-dependent dopamine transporter (Homo sapiens, UniProt Q01959); test: Inhibition of [3H]mazindol binding to recombinant human DAT expressed in HEK293 cell membranes preincubated for 10 mins followed by radioligand addition measured after 90 mins by micro beta scintillation counting analysis
[3] = target: T2, Sodium-dependent dopamine transporter; test: Enhancing of [3H]mazindol binding to recombinant human DAT expressed in HEK293 cell membranes preincubated for 10 mins followed by radioligand addition measured after 90 mins by micro beta scintillation counting analysis; details: hek293
Outline: (§1)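 Membranes of HEK-293 cells stably expressing hDAT, hNET or hSERT. […] Compound preincubated 10 min at room temperature, then [125I]23 (40-80 pM final) or [3H]26 (1-3 nM for DAT and NET, 10-13 nM for SERT) added. Incubated 90 min at room temperature in the dark, then filtered. EC50 or Ki; mean ± SEM.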

[4] = target: T1, Sodium-dependent noradrenaline transporter; test: Inhibition of [3H]mazindol binding to recombinant human NET expressed in HEK293 cell membranes preincubated for 10 mins followed by radioligand addition measured after 90 mins by micro beta scintillation counting analysis
[5] = target: T1, Sodium-dependent noradrenaline transporter; test: Inhibition of [125I]RTI-55 binding to recombinant human NET expressed in HEK293 cell membranes preincubated for 10 mins followed by radioligand addition measured after 90 mins by micro beta scintillation counting analysis
[6] = target: T3, Sodium-dependent serotonin transporter (Homo sapiens, UniProt P31645); test: Enhancing of [125I]RTI-55 binding to recombinant human SERT expressed in HEK293 cell membranes preincubated for 10 mins followed by radioligand addition measured after 90 mins by micro beta scintillation counting analysis; details: hek293
[7] = target: T1, Sodium-dependent noradrenaline transporter; test: Inhibition of recombinant human NET expressed in HEK293 […] assessed as reduction in [3H]-norepinephrine uptake incubated for 22 mins by micro beta scintillation counting analysis
[8] = target: T2, Sodium-dependent dopamine transporter; test: Enhancing of [125I]RTI-55 binding to recombinant human DAT expressed in HEK293 cell membranes preincubated for 10 mins followed by radioligand addition measured after 90 mins by micro beta scintillation counting analysis; outline: as §1
[9] = target: T1, Sodium-dependent noradrenaline transporter; test: Enhancing of [125I]RTI-55 binding to recombinant human NET expressed in HEK293 cell membranes preincubated for 10 mins followed by radioligand addition measured after 90 mins by micro beta scintillation counting analysis
Adenosine receptor A3 = target: T4, Adenosine receptor A3 (Homo sapiens, UniProt P0DMS8); test: Displacement of [125I]N6-(4-amino-3-iodobenzyl)adenosine-5'-N-methyluronamide from human A3AR expressed in HEK293T cells pre-incubated for 10 mins before radioligand addition and measured 90 mins after radioligand addition by micro beta scintillation counting analysis relative to control; assay type: cell-based, HEK-293T
T4 sequence (P0DMS8 whole entry): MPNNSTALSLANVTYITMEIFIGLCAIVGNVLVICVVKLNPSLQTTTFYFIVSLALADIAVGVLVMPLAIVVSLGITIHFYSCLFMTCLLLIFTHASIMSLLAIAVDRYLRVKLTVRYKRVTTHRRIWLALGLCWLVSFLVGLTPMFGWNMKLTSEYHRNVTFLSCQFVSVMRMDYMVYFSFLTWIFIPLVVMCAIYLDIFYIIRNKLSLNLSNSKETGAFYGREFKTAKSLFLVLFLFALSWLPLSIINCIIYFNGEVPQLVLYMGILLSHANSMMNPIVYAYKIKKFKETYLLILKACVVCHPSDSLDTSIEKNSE

[10] = target: T5, Adenosine receptor A3 (Mus musculus) (UniProt Q61618); test: Displacement of [125I]N6-(4-amino-3-iodobenzyl)adenosine-5'-N-methyluronamide from mouse A3AR expressed in HEK293T cells at 10 uM pre-incubated for 10 mins before radioligand addition and measured 90 mins after radioligand addition by micro beta scintillation counting analysis relative to control; assay type: cell-based
T5 sequence (whole entry): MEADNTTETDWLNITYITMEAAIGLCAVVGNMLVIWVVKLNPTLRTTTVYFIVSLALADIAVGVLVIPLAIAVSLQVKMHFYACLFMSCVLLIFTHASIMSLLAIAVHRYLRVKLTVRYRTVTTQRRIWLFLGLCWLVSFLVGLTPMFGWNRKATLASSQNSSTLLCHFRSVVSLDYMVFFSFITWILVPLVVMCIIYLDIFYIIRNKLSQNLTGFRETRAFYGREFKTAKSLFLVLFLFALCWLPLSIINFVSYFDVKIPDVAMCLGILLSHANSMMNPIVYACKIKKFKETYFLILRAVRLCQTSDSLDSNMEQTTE

[11] = target: Sigma intracellular receptor 2 (Rattus norvegicus, UniProt Q5U3Y7); test: Displacement of [3H]DTG from rat sigma 2 receptor
[12] = target: T2, Sodium-dependent dopamine transporter; test: Enhancing of [3H]WIN35,428 binding to recombinant human DAT expressed in HEK293 cell membranes at 10 uM pre-incubated for 10 mins before radioligand addition and measured 90 mins after radioligand addition by micro beta scintillation counting analysis relative to control
[13] = target: Muscarinic acetylcholine receptor M5 (Homo sapiens, UniProt P08912); test: Displacement of [3H]QNB from human muscarinic M5 receptor
[14] = target: Sigma non-opioid intracellular receptor 1 (Rattus norvegicus, UniProt Q9R0C9); test: Displacement of [3H]Pentazocine from rat sigma 1 receptor
[15] = target: T2, Sodium-dependent dopamine transporter; test: Inhibition of [3H]WIN35,428 binding to recombinant human DAT expressed in HEK293 cell membranes at 10 uM pre-incubated for 10 mins before radioligand addition and measured 90 mins after radioligand addition by micro beta scintillation counting analysis relative to control
[16] = target: Adenosine receptor A3 (Homo sapiens) (UniProt P0DMS8); test: Agonist activity at human A3AR assessed as inhibition of cAMP formation at 10 uM relative to adenosine-5'-Nethyluronamide
[17] = target: T6, 5-hydroxytryptamine receptor 2C (Homo sapiens, UniProt P28335); test: Displacement of [3H]Mesulergine from human 5-HT2C receptor
T6 sequence (P28335 whole entry): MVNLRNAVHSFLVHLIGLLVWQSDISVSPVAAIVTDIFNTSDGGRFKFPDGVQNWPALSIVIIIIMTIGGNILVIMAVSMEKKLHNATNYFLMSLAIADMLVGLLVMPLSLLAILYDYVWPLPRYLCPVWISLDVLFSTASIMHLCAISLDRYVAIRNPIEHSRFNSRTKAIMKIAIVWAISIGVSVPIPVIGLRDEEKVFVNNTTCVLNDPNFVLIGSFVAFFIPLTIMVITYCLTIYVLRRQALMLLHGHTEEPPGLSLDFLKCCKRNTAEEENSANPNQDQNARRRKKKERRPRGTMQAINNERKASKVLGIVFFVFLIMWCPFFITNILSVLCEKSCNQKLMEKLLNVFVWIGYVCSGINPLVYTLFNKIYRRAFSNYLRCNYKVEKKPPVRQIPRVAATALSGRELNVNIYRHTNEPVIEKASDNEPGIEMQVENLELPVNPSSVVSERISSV

[18] = target: T3, Sodium-dependent serotonin transporter; test: Inhibition of [125I]RTI-55 binding to recombinant human SERT expressed in HEK293 cell membranes preincubated for 10 mins followed by radioligand addition measured after 90 mins by micro beta scintillation counting analysis
[19] = target: Beta-3 adrenergic receptor (Homo sapiens, UniProt P13945); test: Displacement of [3H]CGP12177 from human adrenergic beta3 receptor
[20] = target: T2, Sodium-dependent dopamine transporter; test: Enhancing of [3H]WIN35,428 binding to recombinant human DAT expressed in HEK293 cell membranes pre-incubated for 10 mins before radioligand addition and measured 90 mins after radioligand addition by micro beta scintillation counting analysis relative to control
[21] = target: T2, Sodium-dependent dopamine transporter; test: Inhibition of recombinant human DAT expressed in HEK293 cell […] as reduction in [3H]-DA uptake incubated for 22 mins by micro beta scintillation counting analysis

T2 sequence (Q01959 whole entry): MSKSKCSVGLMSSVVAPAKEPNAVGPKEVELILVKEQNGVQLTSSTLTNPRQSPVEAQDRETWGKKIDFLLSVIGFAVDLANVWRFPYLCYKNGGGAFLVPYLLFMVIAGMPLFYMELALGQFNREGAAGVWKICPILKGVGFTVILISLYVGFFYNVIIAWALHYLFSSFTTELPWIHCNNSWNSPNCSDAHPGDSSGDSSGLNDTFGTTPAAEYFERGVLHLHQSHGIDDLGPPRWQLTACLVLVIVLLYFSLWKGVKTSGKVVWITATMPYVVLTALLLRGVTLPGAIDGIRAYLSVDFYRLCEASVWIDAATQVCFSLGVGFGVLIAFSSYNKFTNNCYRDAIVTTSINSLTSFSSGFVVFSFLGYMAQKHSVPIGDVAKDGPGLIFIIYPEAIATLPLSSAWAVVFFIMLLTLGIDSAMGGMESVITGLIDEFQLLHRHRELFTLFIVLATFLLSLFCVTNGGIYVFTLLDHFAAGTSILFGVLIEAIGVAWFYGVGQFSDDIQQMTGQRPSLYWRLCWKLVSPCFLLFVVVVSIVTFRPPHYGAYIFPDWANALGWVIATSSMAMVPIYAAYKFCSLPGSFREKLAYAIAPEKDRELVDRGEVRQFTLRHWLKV
T1 sequence (P23975 whole entry): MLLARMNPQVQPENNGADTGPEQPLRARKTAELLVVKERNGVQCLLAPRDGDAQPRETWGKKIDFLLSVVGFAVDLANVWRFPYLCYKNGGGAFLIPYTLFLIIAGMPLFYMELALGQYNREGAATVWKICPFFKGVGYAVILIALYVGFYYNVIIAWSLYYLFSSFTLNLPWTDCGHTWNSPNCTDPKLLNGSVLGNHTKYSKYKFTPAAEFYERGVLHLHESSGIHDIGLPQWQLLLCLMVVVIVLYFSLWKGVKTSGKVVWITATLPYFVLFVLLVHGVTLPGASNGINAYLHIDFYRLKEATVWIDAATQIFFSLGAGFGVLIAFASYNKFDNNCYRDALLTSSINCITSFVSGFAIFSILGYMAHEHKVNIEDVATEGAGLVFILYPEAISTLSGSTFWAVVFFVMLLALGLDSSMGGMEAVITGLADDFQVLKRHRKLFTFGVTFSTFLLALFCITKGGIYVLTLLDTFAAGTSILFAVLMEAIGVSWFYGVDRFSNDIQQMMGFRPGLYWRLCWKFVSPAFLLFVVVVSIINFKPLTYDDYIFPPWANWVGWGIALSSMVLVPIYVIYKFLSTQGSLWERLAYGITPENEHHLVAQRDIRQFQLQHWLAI
T3 sequence (P31645 whole entry): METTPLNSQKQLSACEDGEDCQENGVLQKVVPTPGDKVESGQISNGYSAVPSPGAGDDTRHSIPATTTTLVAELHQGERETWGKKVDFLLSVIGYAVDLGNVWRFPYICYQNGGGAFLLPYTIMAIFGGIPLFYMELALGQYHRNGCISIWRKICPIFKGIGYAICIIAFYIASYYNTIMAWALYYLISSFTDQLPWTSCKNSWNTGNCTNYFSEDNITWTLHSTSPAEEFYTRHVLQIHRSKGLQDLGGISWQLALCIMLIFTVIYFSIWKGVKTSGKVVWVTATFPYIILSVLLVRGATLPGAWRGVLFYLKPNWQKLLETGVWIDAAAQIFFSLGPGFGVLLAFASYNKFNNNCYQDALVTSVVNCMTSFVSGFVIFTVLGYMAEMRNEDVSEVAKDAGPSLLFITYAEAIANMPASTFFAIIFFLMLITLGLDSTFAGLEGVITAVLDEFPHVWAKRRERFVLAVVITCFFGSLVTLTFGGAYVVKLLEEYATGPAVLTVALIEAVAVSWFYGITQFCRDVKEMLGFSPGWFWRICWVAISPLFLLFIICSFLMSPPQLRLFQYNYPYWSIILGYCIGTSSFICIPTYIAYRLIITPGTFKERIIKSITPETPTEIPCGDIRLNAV
Sigma non-opioid intracellular receptor 1, sequence (Q9R0C9 whole entry): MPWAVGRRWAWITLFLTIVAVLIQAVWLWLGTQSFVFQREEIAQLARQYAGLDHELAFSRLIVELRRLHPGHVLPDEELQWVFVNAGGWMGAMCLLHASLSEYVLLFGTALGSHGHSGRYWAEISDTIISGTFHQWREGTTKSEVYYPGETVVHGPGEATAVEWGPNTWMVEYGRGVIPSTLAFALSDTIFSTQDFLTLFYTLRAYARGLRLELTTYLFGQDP
Muscarinic acetylcholine receptor M5, sequence (P08912 whole entry): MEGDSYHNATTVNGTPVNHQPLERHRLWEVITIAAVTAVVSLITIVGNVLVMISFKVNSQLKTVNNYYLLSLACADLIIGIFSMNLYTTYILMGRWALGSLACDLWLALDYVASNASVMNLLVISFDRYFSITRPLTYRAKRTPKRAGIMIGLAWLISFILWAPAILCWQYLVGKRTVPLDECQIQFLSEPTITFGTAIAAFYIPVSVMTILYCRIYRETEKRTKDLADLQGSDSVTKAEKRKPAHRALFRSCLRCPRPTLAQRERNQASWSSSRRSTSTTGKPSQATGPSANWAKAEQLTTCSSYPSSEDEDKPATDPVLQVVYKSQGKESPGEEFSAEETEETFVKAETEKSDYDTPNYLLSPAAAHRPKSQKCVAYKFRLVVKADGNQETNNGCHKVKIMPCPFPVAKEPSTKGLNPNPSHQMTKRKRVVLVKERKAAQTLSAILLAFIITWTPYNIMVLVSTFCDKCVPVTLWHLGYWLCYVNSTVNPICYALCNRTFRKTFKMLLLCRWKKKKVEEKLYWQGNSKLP
Beta-3 adrenergic receptor, sequence (P13945 whole entry): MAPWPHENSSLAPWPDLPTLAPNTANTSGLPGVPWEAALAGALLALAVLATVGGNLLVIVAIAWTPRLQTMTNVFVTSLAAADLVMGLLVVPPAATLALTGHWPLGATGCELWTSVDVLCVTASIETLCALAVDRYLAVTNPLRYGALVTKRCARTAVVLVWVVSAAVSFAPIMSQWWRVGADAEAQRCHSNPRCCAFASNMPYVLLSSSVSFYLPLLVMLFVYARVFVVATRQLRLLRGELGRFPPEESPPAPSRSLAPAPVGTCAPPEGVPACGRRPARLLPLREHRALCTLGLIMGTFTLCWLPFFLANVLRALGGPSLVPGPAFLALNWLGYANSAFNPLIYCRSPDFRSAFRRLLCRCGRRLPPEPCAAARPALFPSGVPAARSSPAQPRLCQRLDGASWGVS
Sigma intracellular receptor 2, sequence (Q5U3Y7 whole entry): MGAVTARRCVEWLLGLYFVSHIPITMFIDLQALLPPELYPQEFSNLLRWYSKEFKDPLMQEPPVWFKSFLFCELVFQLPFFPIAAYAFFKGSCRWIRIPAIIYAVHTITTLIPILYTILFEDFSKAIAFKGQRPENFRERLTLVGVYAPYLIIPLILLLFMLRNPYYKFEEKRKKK

For `COC(=O)[C@H]1[C@@H](c2ccc([125I])cc2)CC2CC[C@H]1N2C`, the EC50 [1] was “Not Active”, the Ki [2] was 11 nM and the EC50 [3] was “Not Active”.

`OC1(c2ccc(Cl)cc2)c2ccccc2C2=NCCN21` (racemic) [MAZINDOL] was tested, and the Ki [4] was 13.5 nM, the EC50 [1] was “Not Active” and the Ki [5] was 11.3 nM. The EC50 [6] was “Not Active”, the EC50 [3] was “Not Active” and the IC50 [7] was 0.92 nM. The EC50 ([8]; hek293) was “Not Active” and the EC50 ([9]; hek293) was “Not Active”.

Work on `CCOC(=O)[C@@]12C[C@@H]1[C@@H](n1cnc3c(NC)nc(C#Cc4ccc(Cl)s4)cc31)[C@H](O)[C@@H]2O` yielded a Ki (Adenosine receptor A3) of 169 nM, an inhibition [10] of 18% and a Ki [11] of 1900 nM. The Activity [12] was 354%, the Ki [13] was 3800 nM and the Ki [14] was 1040 nM. The inhibition [15] was “inactive”, the Efficacy [16] was 3.6% and the Ki [17] was 395 nM.

For `CNc1nc(C#Cc2ccc(Cl)s2)nc2c1ncn2[C@H]1[C@H](O)[C@H](O)[C@]2(C(=O)OCc3ccccc3)C[C@H]12`, the Ki (Adenosine receptor A3) was 7.31 nM, the inhibition [10] was 48% and the Ki [18] was 5600 nM. The Activity [12] was “inactive”.

`CCCNc1nc(C#Cc2ccc(Cl)s2)nc2c1ncn2[C@H]1[C@H](O)[C@H](O)[C@]2(C(=O)NC)C[C@H]12` gave a Ki [19] of 1440 nM, an EC50 [20] of over 1000 nM and an IC50 [21] of over 8700 nM. The Activity [8] was 268%, the EC50 ([8]; read-out: EC50) was 1120 nM and the Activity [9] was 159%. It also gave an EC50 ([9]; read-out: EC50) of 900 nM.
